This note sets out measurements from ChEMBL document CHEMBL1127410, “Dipeptide phosphonates as inhibitors of dipeptidyl peptidase IV” (J Med Chem, 1994).

For data set [1], the target named is Dipeptidyl peptidase 4 (Homo sapiens) (UniProt P27487).
A short description of data set [2]: Half life for the spontaneous hydrolysis in buffer was measured. It is filed as ADME. Summed up: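 Inhibitor (0.1 mM final) in 0.05 M Tris pH 7.8 with 10% v/v Me2SO. Spontaneous hydrolysis followed as absorbance rise at 270 nm (phenoxy), 280 nm (4-chlorophenoxy) or 277 nm (4-fluorophenoxy). Half-lives from first-order plots of ln(Af − At) vs time, Af being final absorbance of monophenyl ester plus phenol.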

Data set [3] concerns the target Cathepsin B (Homo sapiens) (UniProt P07858). Put plainly: The second order inhibition rate constant for the compound was measured against cathepsin B; NI-No inhibition after 30 min of incubation of enzyme with inhibitor. Summed up: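 Cathepsin B incubated with inhibitor in 100 mM KH2PO4, 1.33 mM EDTA, 2.7 mM fresh cysteine pH 6.0, 8-9% Me2SO, 23 °C. Aliquots assayed with Z-Arg-Arg-AMC, fluorescence at ex 380/em 460 nm. kobs from ln v/v0 vs time. NI means no inhibition after 30 min.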

Data set [4] has as its target T1, Chymotrypsin-like elastase family member 2A (Sus scrofa) (UniProt P08419).
T1 sequence (whole entry): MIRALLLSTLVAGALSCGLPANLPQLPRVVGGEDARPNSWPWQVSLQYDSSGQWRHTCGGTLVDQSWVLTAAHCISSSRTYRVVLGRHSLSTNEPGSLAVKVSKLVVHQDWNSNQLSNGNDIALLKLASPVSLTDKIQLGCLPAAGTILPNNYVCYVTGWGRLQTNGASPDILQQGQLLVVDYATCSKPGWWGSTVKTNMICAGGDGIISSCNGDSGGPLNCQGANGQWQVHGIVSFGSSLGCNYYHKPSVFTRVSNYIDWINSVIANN
Put plainly: The second order inhibition rate constant for the compound was measured against PPE; NI-No inhibition after 30 min of incubation of enzyme with inhibitor.

The target of data set [5] is Chymotrypsinogen A (Bos taurus) (UniProt P00766). Put plainly: The second order inhibition rate constant for the compound was measured against chymotrypsinogen.
In data set [6] the target is T2, Neutrophil elastase (Homo sapiens) (UniProt P08246).
T2 sequence (whole entry): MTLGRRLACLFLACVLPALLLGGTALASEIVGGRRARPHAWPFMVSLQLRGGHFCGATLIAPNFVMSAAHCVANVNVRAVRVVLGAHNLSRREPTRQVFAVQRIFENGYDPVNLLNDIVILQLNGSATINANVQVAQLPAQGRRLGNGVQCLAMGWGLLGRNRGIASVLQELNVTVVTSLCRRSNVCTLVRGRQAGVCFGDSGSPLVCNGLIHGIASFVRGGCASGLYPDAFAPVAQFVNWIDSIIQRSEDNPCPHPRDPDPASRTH
Put plainly: The second order inhibition rate constant for the compound was measured against HLE; NI-No inhibition after 30 min of incubation of enzyme with inhibitor.

For another data set, the target named is T3, Papain (Carica papaya) (UniProt P00784).
T3 sequence (whole entry): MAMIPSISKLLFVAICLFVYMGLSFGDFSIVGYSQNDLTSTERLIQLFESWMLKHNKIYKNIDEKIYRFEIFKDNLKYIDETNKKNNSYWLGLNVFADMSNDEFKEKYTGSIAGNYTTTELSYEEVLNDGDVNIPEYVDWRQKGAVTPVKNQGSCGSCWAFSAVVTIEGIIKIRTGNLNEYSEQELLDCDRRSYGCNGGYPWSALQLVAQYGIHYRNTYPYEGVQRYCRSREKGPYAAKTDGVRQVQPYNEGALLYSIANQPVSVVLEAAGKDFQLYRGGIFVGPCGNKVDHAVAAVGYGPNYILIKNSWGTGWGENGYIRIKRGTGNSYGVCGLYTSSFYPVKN
Put plainly: The second order inhibition rate constant for the compound was measured against papain; NI-No inhibition after 30 min of incubation of enzyme with inhibitor. Summed up:
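Papain incubated with inhibitor in 50 mM Tris-HCl, 2 mM EDTA, 5 mM fresh cysteine pH 7.5, 8-9% Me2SO, 23 °C. Aliquots assayed with Bz-Arg-AMC, fluorescence at ex 380/em 460 nm. kobs from ln v/v0 vs time. NI means no inhibition after 30 min.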

The target in data set [7] is T4, Choline O-acetyltransferase (Rattus norvegicus) (UniProt P32738).
T4 sequence (whole entry): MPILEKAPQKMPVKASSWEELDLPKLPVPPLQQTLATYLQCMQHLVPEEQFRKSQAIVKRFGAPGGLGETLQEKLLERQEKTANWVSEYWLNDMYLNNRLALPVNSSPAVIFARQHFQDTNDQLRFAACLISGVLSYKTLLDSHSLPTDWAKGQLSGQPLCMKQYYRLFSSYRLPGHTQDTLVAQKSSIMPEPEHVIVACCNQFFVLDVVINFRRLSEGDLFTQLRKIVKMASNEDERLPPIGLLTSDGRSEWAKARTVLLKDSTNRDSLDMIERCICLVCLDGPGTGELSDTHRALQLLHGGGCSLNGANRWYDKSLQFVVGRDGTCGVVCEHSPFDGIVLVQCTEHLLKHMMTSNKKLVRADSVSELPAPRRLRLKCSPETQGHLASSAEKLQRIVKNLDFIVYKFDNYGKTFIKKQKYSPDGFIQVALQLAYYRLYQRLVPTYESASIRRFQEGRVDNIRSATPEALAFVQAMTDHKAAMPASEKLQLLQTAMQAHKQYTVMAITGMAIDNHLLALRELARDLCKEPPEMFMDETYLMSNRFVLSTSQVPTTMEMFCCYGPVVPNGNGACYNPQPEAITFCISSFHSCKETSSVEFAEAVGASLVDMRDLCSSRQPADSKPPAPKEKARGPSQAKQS

The target of data set [8] is Chymotrypsinogen A (Bos taurus) (UniProt P00766).

Some results are limits rather than exact numbers.

Chain of Dipeptidyl peptidase 4 (Homo sapiens) (P27487 whole entry, looked up): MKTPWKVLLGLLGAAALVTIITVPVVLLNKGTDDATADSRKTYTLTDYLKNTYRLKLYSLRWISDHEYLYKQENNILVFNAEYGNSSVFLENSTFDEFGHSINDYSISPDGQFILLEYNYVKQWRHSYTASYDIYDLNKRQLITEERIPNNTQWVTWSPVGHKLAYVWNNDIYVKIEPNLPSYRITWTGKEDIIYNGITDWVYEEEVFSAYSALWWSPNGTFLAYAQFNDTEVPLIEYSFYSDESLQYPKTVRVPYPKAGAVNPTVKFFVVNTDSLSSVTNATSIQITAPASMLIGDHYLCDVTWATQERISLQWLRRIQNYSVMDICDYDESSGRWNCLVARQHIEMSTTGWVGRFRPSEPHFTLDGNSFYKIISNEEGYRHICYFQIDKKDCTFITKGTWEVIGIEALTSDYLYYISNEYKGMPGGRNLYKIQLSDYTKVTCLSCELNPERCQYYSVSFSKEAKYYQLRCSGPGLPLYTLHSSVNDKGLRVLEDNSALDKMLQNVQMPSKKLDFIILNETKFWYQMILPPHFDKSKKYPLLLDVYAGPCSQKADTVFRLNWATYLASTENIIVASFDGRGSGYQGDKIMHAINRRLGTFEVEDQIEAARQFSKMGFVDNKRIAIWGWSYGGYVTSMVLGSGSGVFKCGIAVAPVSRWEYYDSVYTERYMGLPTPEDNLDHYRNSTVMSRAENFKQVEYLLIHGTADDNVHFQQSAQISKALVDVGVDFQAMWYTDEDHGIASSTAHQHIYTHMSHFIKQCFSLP

Take `C[C@H](N)C(=O)N1CCCCC1P(=O)(Oc1ccc(F)cc1)Oc1ccc(F)cc1` (some centres not stated): the K obs / 1 in data set [1] came to 12 M⁻¹ s⁻¹. Besides, the half-life – broadly, how long it takes for the measured level to halve – in data set [2] is 2.83 days.

On to `Br.Br.NCCCC[C@H](N)C(=O)N1CCC[C@H]1P(=O)(Oc1ccccc1)Oc1ccccc1`, for which, in data set [1], the K obs / 1 is 1.7 M⁻¹ s⁻¹. In data set [2], this molecule had a half-life of 2.17 days.

Regarding `C[C@H](N)C(=O)N1CCCCC1P(=O)(Oc1ccc(Cl)cc1)Oc1ccc(Cl)cc1` (mixture of isomers) [listing 1 of 2 here], the “K obs / 1” value in data set [3] is “No inhibition”; in data set [4], “No inhibition”; in [5], 18 M⁻¹ s⁻¹; in data set [1], 156 M⁻¹ s⁻¹; in data set [6] it was “No inhibition”; on Papain (Carica papaya) it was “No inhibition”.

As to `C[C@H](N)C(=O)N1CCCCC1P(=O)(Oc1ccc(Cl)cc1)Oc1ccc(Cl)cc1` (some centres not stated) [listing 1 of 2 here], in data set [2], the T1/2 was more than 48 h.

For `C[C@H](N)C(=O)N1CCCCC1P(=O)(Oc1ccc(Cl)cc1)Oc1ccc(Cl)cc1` (some centres not stated) [listing 2 of 2 here], in data set [1], the K obs / 1 was found to be 1300 M⁻¹ s⁻¹.

For `C[C@H](N)C(=O)N1CCC[C@H]1P(=O)(Oc1ccc(Cl)cc1)Oc1ccc(Cl)cc1`, the “K obs / 1” value in data set [3] was “No inhibition”; in data set [4], “No inhibition”; in data set [5], 26 M⁻¹ s⁻¹; in data set [1], 28 M⁻¹ s⁻¹; in data set [6], “No inhibition”; at Papain (Carica papaya), “No inhibition”. In [2], this molecule showed a half-life of 0.221 days.

As to `NCCCC[C@H](N)C(=O)N1CCCCC1P(=O)(Oc1ccccc1)Oc1ccccc1` (some centres not stated), in [1], the K obs / 1 was determined as 4.2 M⁻¹ s⁻¹. The molecule also displayed a half-life in data set [2] of more than 2 days.

On to `C[C@H](N)C(=O)N1CCCCC1P(=O)(Oc1ccc(Cl)cc1)Oc1ccc(Cl)cc1` (mixture of isomers) [listing 2 of 2 here], for which the half-life in data set [2] is 2.79 days.

Regarding `C[C@H](N)C(=O)N1CCC[C@H]1P(=O)(Oc1ccccc1)Oc1ccccc1.Cl`, the “K obs / 1” value in [3] is “No inhibition”; in data set [4] it was “No inhibition”; in [7], “No inhibition”; in data set [8], “No inhibition”; in data set [1], 1.2 M⁻¹ s⁻¹; in [6], “No inhibition”. Also, the “K obs / 1” value on Papain (Carica papaya) is “No inhibition”. This molecule showed a half-life in data set [2] of 0.963 days.

Molecule `C[C@H](N)C(=O)N1CCCCC1P(=O)(Oc1ccccc1)Oc1ccccc1` (some centres not stated) gave a K obs / 1 in [1] of 12.6 M⁻¹ s⁻¹. The same molecule showed a half-life in [2] of more than 3 days.
